According to ChEMBL document CHEMBL3098030, “Explorations of substituted urea functionality for the discovery of new activators of the heme-regulated inhibitor kinase” (J Med Chem, 2013):
Activity calls are given as the source filed them. No cut-off for these calls is given here.

Experiments:
[1] = biological target: Eukaryotic translation initiation factor 2-alpha kinase 1 (Homo sapiens) (UniProt Q9BQI3); test: Activation of HRI in human CRL-2813-pBISA-DL(ATF-4) reporter cells assessed as eIF2alpha phosphorylation after 10 hrs by dual-luciferase reporter gene assay in presence of siRNA relative to control
Eukaryotic translation initiation factor 2-alpha kinase 1 (Homo sapiens), sequence (Q9BQI3 whole entry): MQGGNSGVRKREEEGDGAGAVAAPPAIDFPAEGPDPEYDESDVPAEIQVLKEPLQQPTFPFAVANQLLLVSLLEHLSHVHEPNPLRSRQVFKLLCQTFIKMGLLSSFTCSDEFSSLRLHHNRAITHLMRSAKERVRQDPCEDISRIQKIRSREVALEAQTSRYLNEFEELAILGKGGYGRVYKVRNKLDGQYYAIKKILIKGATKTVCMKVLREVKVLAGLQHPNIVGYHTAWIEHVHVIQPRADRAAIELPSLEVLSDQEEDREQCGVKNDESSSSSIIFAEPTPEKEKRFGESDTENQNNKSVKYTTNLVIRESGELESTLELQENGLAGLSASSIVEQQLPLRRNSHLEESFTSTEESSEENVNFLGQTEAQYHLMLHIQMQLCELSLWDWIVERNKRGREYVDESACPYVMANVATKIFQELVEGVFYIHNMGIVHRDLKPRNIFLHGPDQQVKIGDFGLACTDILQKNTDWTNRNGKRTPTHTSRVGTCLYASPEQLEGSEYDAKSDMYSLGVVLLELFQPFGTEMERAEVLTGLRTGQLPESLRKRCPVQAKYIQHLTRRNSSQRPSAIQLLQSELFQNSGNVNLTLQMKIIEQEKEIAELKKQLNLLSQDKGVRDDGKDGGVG
In short: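 CRL-2813-pBISA-DL(ATF-4) reporter cells transiently transfected (Lipofectamine 2000) with HRI-targeting or non-targeting siRNA for 48 h, then treated with compounds or DMSO for 10 h. Firefly/renilla ratio by dual luciferase assay, normalized to vehicle. Triplicate, three independent experiments; mean±S.E.M.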

[2] = test system: MCF7; test: Antiproliferative activity against human MCF7 cells after 5 days by SRB assay in presence of non-targeting siRNA; format: functional, cell-based; conditions: MCF7, 120 h
[3] = biological target: Eukaryotic translation initiation factor 2-alpha kinase 1 (Homo sapiens) (UniProt Q9BQI3); test: Activation of HRI in human CRL2813 cells assessed as increase in CHOP mRNA expression at 7.5 to 15 uM after 6 hrs by RT-PCR analysis; format: cell-based
In short: (§1)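 CRL-2813 cells incubated with 7.5 or 15 μM compound for 6 h; CHOP and cyclin D1 mRNA measured by real-time PCR. Each run in triplicate, mean of three independent experiments ±S.E.M.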

[4] = biological target: Eukaryotic translation initiation factor 2-alpha kinase 1 (Homo sapiens) (UniProt Q9BQI3); test: Activation of HRI in human CRL-2813-pBISA-DL(ATF-4) reporter cells assessed as concentration required to obtain F-luciferase expression/R-luciferase expression ratio 3
In short: (§2)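 Stably transfected CRL-2813-pBISA-DL(ATF-4) reporter cells treated with compounds in dose-response; firefly and renilla luciferases read by dual glow luciferase kit. Activity = firefly/renilla (F/R) ratio normalized to DMSO-treated wells (set at 1). Triplicate points fitted to logistic sigmoidal model by nonlinear least squares; C3X = concentration giving F/R = 3, Emax = maximal F/R.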

[5] = biological target: Eukaryotic translation initiation factor 2-alpha kinase 1 (Homo sapiens) (UniProt Q9BQI3); test: Activation of HRI in human CRL-2813-pBISA-DL(ATF-4) reporter cells assessed as reduction of ternary complex at 30 uM by dual-luciferase reporter gene assay relative to control; in short: as §2
[6] = Antiproliferative activity against human CRL2813 cells after 5 days by SRB assay in presence of non-targeting siRNA; format: functional, cell-based; conditions: CRL2813, 120 h
[7] = biological target: Eukaryotic translation initiation factor 2-alpha kinase 1 (Homo sapiens) (UniProt Q9BQI3); test: Activation of HRI in human CRL2813 cells assessed as increase in CHOP protein expression at 10 uM after 6 hrs by Western blotting analysis; format: cell-based
In short: (§3)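 CRL-2813 melanoma cells grown in serum-containing medium without antibiotics to 70% confluence, treated 6 h (10 μM for CHOP/cyclin D1), lysed in M-PER on ice 30 min, protein by BCA. Equal protein on SDS-PAGE, probed with anti-pS51-eIF2α rabbit mAb, anti-total eIF2α mouse mAb, anti-CHOP, anti-cyclin D1, anti-actin. Three independent experiments.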

[8] = biological target: Eukaryotic translation initiation factor 2-alpha kinase 1 (Homo sapiens) (UniProt Q9BQI3); test: Activation of HRI in human CRL2813 cells assessed as reduction in cyclin D1 protein expression at 10 uM after 6 hrs by Western blotting analysis; format: cell-based; in short: as §3
[9] = test system: MCF7; test: Antiproliferative activity against human MCF7 cells after 5 days by SRB assay in presence of HRI-targeting siRNA; format: functional, cell-based; conditions: MCF7, 120 h
[10] = Antiproliferative activity against human CRL2813 cells after 5 days by SRB assay in presence of HRI-targeting siRNA; format: functional, cell-based; conditions: CRL2813, 120 h
[11] = biological target: Eukaryotic translation initiation factor 2-alpha kinase 1 (Homo sapiens) (UniProt Q9BQI3); test: Activation of HRI in human CRL2813 cells assessed as eIF2alpha phosphorylation after 6 hrs by Western blotting analysis; format: cell-based; in short: as §3
[12] = Ratio of IC50 for human CRL2813 cells after 3 days by SRB assay in presence of HRI-targeting siRNA to IC50 for human CRL2813 cells after 3 days by SRB assay in presence of non-targeting siRNA
[13] = biological target: Eukaryotic translation initiation factor 2-alpha kinase 1 (Homo sapiens) (UniProt Q9BQI3); test: Activation of HRI in human CRL2813 cells assessed as reduction in cyclin D1 mRNA expression at 7.5 to 15 uM after 6 hrs by RT-PCR analysis; format: cell-based; in short: as §1
[14] = Cytotoxicity against human CRL2813 cells after 5 days by SRB assay; format: functional, cell-based; conditions: CRL2813, 120 h
In short: (§4)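 CRL-2813 melanoma or NIH/3T3 fibroblasts seeded in 96-well plates, exposed 5 days to 0.5–20 μM compound; fixed in cold 10% TCA, bound sulforhodamine B measured. % growth = 100×(T−T0)/(C−T0). IC50 derived; triplicate, three independent experiments.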

[15] = biological target: Eukaryotic translation initiation factor 2-alpha kinase 1 (Homo sapiens) (UniProt Q9BQI3); test: Activation of HRI in human CRL-2813-pBISA-DL(ATF-4) reporter cells assessed as eIF2alpha phosphorylation after 8 to 32 hrs by dual-luciferase reporter gene assay
In short: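 Reporter CRL-2813-pBISA-DL(ATF-4) cells incubated with compounds for 8, 16 or 32 h. Firefly/renilla luciferase ratio measured by dual luciferase assay and normalized to vehicle-treated cells.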

[16] = Antiproliferative activity against human CRL2813 cells after 3 days by SRB assay in presence of non-targeting siRNA; format: functional, cell-based; conditions: CRL2813, 72 h
In short: (§5)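 CRL-2813 cells transiently transfected (Lipofectamine 2000) with HRI-targeting or non-targeting siRNA, then treated with compound dose range; proliferation by SRB after 3 days. IC50 calculated per siRNA condition; ratio is HRI-siRNA over non-targeting IC50. Triplicate, three independent experiments; mean±S.E.M.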

[17] = Antiproliferative activity against human CRL2813 cells after 3 days by SRB assay in presence of HRI-targeting siRNA; format: functional, cell-based; conditions: CRL2813, 72 h; in short: as §5
[18] = Ratio of IC50 for human CRL2813 cells after 3 days by SRB assay in presence of HRI-targeting siRNA to IC50 for human CRL2813 cells after 3 days by SRB assay in presence of non-targeting siRNA; format: functional; in short: as §5
[19] = test system: NIH3T3; test: Cytotoxicity against mouse NIH/3T3 cells after 5 days by SRB assay; format: cell-based; conditions: NIH3T3, 120 h; in short: as §4
[20] = Selectivity ratio of IC50 for mouse NIH/3T3 cells to IC50 for human CRL2813 cells; format: ADME, cell-based; conditions: NIH/3T3 cells and CRL2813 cells, read-out: Ratio IC50

SMILES	Activity [1]	IC50 [2]	Activity [3]	Activity [4]	Ratio [5]	Activity [7]	Activity [8]	IC50 [9]	Activity [11]	Activity [13]	Activity [15]	IC50 [6]	IC50 [10]	Ratio IC50 [12]	IC50 [14]	IC50 [16]	IC50 [17]	Ratio IC50 [18]	IC50 [19]	selectivity ratio [20]
O=C(Nc1cccc(C(F)(F)F)c1)N[C@H]1CC[C@H](Oc2ccccc2F)CC1	–	–	–	3.2 µM	7.98	–	–	–	–	–	Active	–	–	–	2.45 µM	2.8 µM	21.9 µM	7	–	–
O=C(Nc1ccc(C(F)(F)F)cc1)N[C@H]1CC[C@H](Oc2ccc(F)cc2)CC1	inactive	8.4 µM	Active	1.6 µM	14	Active	Active	29.5 µM	Active	Active	–	3.1 µM	6.5 µM	1.7	2.8 µM	–	–	–	–	–
O=C(Nc1cccc(C(F)(F)F)c1)N[C@H]1CC[C@H](Oc2cccc(F)c2)CC1	–	–	–	2.6 µM	7.23	–	–	–	–	–	Active	–	–	–	2.4 µM	4.3 µM	29.9 µM	7	–	–

More lines, main results first:

Activity [1]	IC50 [2]	Activity [3]	Activity [4]	Ratio [5]	Activity [7]	Activity [8]	IC50 [9]	Activity [11]	Activity [13]	Activity [15]	SMILES	IC50 [6]	IC50 [10]	Ratio IC50 [12]	IC50 [14]	IC50 [16]	IC50 [17]	Ratio IC50 [18]	IC50 [19]	selectivity ratio [20]
inactive	9.8 µM	Active	6.7 µM	9	Active	Active	> 30 µM	Active	Active	–	O=C(Nc1ccc([N+](=O)[O-])cc1)N[C@H]1CC[C@H](Oc2ccc(F)cc2)CC1	5.2 µM	12.2 µM	1.7	2.3 µM	–	–	–	–	–
inactive	11.3 µM	Active	4.5 µM	11.8	Active	Active	> 30 µM	Active	Active	–	O=C(Nc1cccc(C(F)(F)F)c1)N[C@H]1CC[C@@H](Oc2ccc(F)cc2)CC1	6 µM	10.4 µM	1.7	2.6 µM	6 µM	10.4 µM	–	–	–
inactive	9.2 µM	Active	0.7 µM	15.3	Active	Active	30 µM	Active	Active	–	O=C(Nc1ccc(OC(F)(F)F)cc1)N[C@H]1CC[C@H](Oc2ccc(F)cc2)CC1	3.3 µM	7.4 µM	1.7	2.7 µM	–	–	–	13.6 µM	5
